# VIM-2 inhibitor = blocks Pseudomonas aeruginosa VIM-2 metallo-beta-lactamase | actives 0.89% (n = 290,000) | purified VIM-2, nitrocefin hydrolysis, epi-absorbance fluorescence | inhibition, % at 5.6 µM | AID 1527;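 active = inhibition above the mean of all tested compounds plus 3 SD, cutoff set per screening run, cut at about 7.5% in these data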;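 also: red hydrolysis product quenches plate fluorescence so inhibitors raise well fluorescence; 0% = enzyme with DMSO and 100% = DMSO without enzyme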
# PolyA inh = inhibitors of polyadenylation in S. cerevisiae | S. cerevisiae SKY197-pL101 polyadenylation reporter, beta-gal luminescence; efflux-impaired pdr1/pdr3 knockout yeast; score 100 = 6 SD above DMSO | activity score, % at 12 µM | actives 0.02% (n = 300,000) | AID 1875;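 active = lowest replicate activity score at least 50, where 100 means six control SD above control mean; inconclusive = lowest score under 50 but half or more replicates reach 50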;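 also: yeast exposed to compound for 9 h at 30 °C; higher score means more reporter readthrough which indicates perturbed polyadenylation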
# NALP3 yeast inh = blocks the NALP3 inflammasome reconstituted in yeast; Yeast reconstituted NLRP3/ASC/caspase-1, beta-gal luminescence, 24 h; inhibition, % at 10 µM; actives 0.39% (n = 330,000); AID 2825;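 active = inhibition of 50% or more; inactive = inhibition below 50%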;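 also: plate controls were induced DMSO wells for no effect and uninduced yeast grown without galactose for full effect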
# NALP1 yeast inh = inhibitors of NALP1 inflammasome in yeast. S. cerevisiae NALP1/ASC/caspase-1 growth, X-gal OD620, 72 h. inhibition, % at 10 µM. actives 0.61% (n = 280,000); in the data active = inhibition mostly above about 24%, no sharp cut-off; inactive = mostly below about 32%
# IMP-1 inh = inhibitors of Pseudomonas aeruginosa IMP-1 metallo-beta-lactamase; purified IMP-1, nitrocefin hydrolysis, epi-absorbance fluorescence; actives 0.45% (n = 290,000); AID 1556; inhibition, % at 5.6 µM;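 active = inhibition above the mean plus 3 SD of all compounds in the same screening run, cut at about 4.5% in these data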;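 also: 0% = IMP-1 with DMSO and 100% = DMSO wells lacking enzyme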
#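 assay system = purified recombinant IMP-1 metallo-beta-lactamase enzyme | schedule = 15 min preincubation plus 25 min reaction at 25 °C | signal = Epi-absorbance fluorescence, 480 nm excitation, 530 nm emission | read-out basis = percent inhibition from optical density relative to buffer-blank wells | controls = IMP-1 with DMSO as 0%, enzyme-free DMSO as 100%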
# SUMO Mot1 rescue = SUMOylation pathway inhibition by Mot1-301 growth rescue; S. cerevisiae Mot1-301 growth rescue, ATP luminescence, 38.5C; percent above DMSO median, 100 means doubled; growth rescue, % at 18.8 µM; actives 1% (n = 320,000); AID 2716;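 active = every valid replicate shows activation above 250% relative to neutral control wells; inactive = the rest, any valid replicate at or below 250%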;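 also: OY570 slx delta 5 strain wells were the positive control but not used for scaling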
# Yeast Mot1 SUMO = yeast SUMO pathway inhibition in dose response. shares compounds with SUMO Mot1 rescue. S. cerevisiae Mot1-301 galactose growth, ATP luminescence, 24 h; -100 = growth of slx-deleted rescue strain. growth activity, percent, % at 42 µM. 2,300 tested, under 10 active. AID 493004;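 active = Signal drops as the depositor expects, and the fitted half-maximal dose is no more than ten times the top valid tested dose; inconclusive = Poor fit, or a flat curve whose signal drops by 30% to 70%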;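 also: more negative values mean stronger growth rescue toward the control strain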
# An asterisk follows results filed as active; ? = inconclusive; . = not tested or not shown; + = active, no number; [ ] = another dose, or the depositor's remark. The list is not random: actives were taken first. Their share in the collection is about 2.9%.
SMILES,VIM-2 inhibitor,PolyA inh,NALP3 yeast inh,NALP1 yeast inh,IMP-1 inh,SUMO Mot1 rescue,Yeast Mot1 SUMO
O=C(COC(=O)CCN=C1NS(=O)(=O)c2ccccc21)NNC(=O)c1ccc(Cl)cc1,.,.,11,.,.,1,.
Cc1ccc(NC(=S)NC(NC(=O)c2ccccc2C)C(Cl)(Cl)Cl)c(C)c1 (stereo unspecified),-2,-14,9,7,3,627*,0
CCOC(=O)c1cnc2oc3ccccc3n2c1=O,2,5,15,6,-1,+,1
O=C(CC1SC(N2CCOCC2)=NC1=O)Nc1ccccc1Cl (stereo unspecified),.,.,9,.,.,-6,.
CN(C)CCNC(=O)c1onc(CSc2ccc(F)c(F)c2)c1C(=O)NCCN(C)C,.,35,-8,-4,.,578*,0
O=C(c1ccc(F)cc1)C(CN1CCOCC1)c1ccccc1 (stereo unspecified),-4,-107,42,1,-3,372*,-2
CC1CN(C(=O)c2ccc(Br)c(S(=O)(=O)N3CCOCC3)c2)CC(C)O1 (stereo unspecified),.,.,7,.,.,6,.
O=C(CCS(=O)(=O)c1ccc(Br)s1)NCc1ccccc1,-4,-9,19,9,-3,737*,-1
O=C(CCC1CCN(Cc2ccc(Cl)cc2)CC1)NC1CC1,0,-7,11,-6,-3,5,.
C[C@H](CO)N1C[C@H](C)[C@@H](CN(C)S(=O)(=O)c2ccccc2)Oc2c(NC(=O)C3CCCCC3)cccc2C1=O,.,.,16,.,.,103,.
Cc1cc([N+](=O)[O-])ccc1NC(=O)CSc1nccc(=O)[nH]1,-3,1,13,4,-3,378*,0
Cc1[nH]n(-c2ccccc2)c(=O)c1C(C[N+](=O)[O-])c1ccccc1Cl (stereo unspecified),-4,10,27,22,-1,225,.
CN(C)CCCNCC(=O)c1c(-c2ccccc2)n(C)c2ccccc12,1,?,.,23,1,-8,.
CCOC(=O)CSc1nc2ccccc2c(=O)n1CC(C)C,-4,0,19,8,-4,573*,0
O=C(CCCOc1ccc(Cl)cc1)N1CCCCC1,-2,-11,24,33,-6,3,.
COc1ccc(Nc2ncnc3ccccc23)c(OC)c1,-5,10,22,2,-2,-6,.
CC1(C)Cc2c(sc(NC(=O)C(=O)NCCCN3CCOCC3)c2C(N)=O)CO1,-4,-1,3,6,-3,-6,.
Cc1ccccc1-n1c(-c2cccnc2)n[nH]c1=S,2,7,24,-13,-3,+,0
CC1CN(C(=O)CSc2nnc(CNC(=O)c3ccc(S(=O)(=O)N(C)C)cc3)o2)CC(C)O1 (stereo unspecified),-1,21,5,13,-1,-10,.
Cc1cccc(Nc2c3c(nc4ccccc24)CCC3)c1,7,2,27,17,-4,-14,.
CCCN(c1ccccc1F)S(=O)(=O)c1c[nH]c(C(=O)OC)c1,-6,3,12,-11,-4,125,.
Cc1oc2c(C)c3oc(=O)c(CCC(=O)NCCCCCC(=O)O)c(C)c3cc2c1C,-1,5,8,-1,-3,-10,.
CN(C)/C(=N\S(=O)(=O)c1ccc(F)cc1)c1ccccc1,-2,-8,2,-1,-2,4,.
Cc1cccc(NC(=O)CSc2n[nH]c(-c3cccnc3)n2)c1,-2,-3,2,6,0,1,.
COc1cc(C(=O)N/N=C/c2ccccn2)cc(OC)c1OC,-4,1,7,-2,-1,935*,0
SMILES,VIM-2 inhibitor,PolyA inh,NALP3 yeast inh,NALP1 yeast inh,IMP-1 inh,SUMO Mot1 rescue,Yeast Mot1 SUMO
Oc1c(Br)cc(Cl)cc1C=Nc1ccccc1Br,-2,-20,4,33,-2,634*,1
O=C1C(=O)N(CCCN2CCOCC2)C(c2ccc(Cl)cc2)/C1=C(\O)c1ccc2c(c1)OCCO2 (stereo unspecified),-4,6,4,2,0,3,.
O=C(CSc1nnc(CNC(=O)c2ccco2)o1)Nc1nc2ccccc2s1,-4,17,12,-8,-4,+,1
O=C(CC1(CC2=NS(=O)(=O)c3ccccc3N2)CCCC1)NCCc1ccccc1,-4,2,7,28,-4,614*,0
N[C@@H](Cc1ccc(O)c(I)c1)C(=O)O,0,8,9,12,0,640*,0
CN(C)C(CNC(=O)c1ccco1)c1cccs1 (stereo unspecified),.,9,19,.,.,8,.
O=C(CCC(=O)N1CCN(c2ccccn2)CC1)c1ccc(Cl)s1,.,.,0,.,.,-9,.
CC(NC(=O)C12CC3CC(CC(O)(C3)C1)C2)c1ccccc1 (stereo unspecified),-3,9,-12,6,-1,409*,-1
S=C(c1ccc(N2CCOCC2)cc1)N1CCCCC1,-5,8,7,6,3,367*,0
Cc1ccc(NC(=O)CN2C(=O)COc3ccc(S(=O)(=O)N4CCOCC4)cc32)cc1F,-8,-17,6,20,0,500*,0
CCOC(=O)N1CCN(C(=O)c2ccc(CS(=O)(=O)c3c(Cl)cccc3Cl)o2)CC1,-2,-12,12,28,1,603*,0
N#Cc1ccccc1OCC(=O)OCC(=O)N1CCCC1,.,.,13,.,.,-5,.
Cc1ccc(-c2nc3c(=O)n(-c4ccccc4)c4c(c(=O)n(C)c(=O)n4C)c3o2)cc1,-2,8,4,10,-3,796*,1
CC(NC(=O)C1CCCCC1)C(=O)NC1=NCCS1 (stereo unspecified),-4,19,-21,2,-4,566*,0
N/C(Cn1cncn1)=N\NC(=O)c1ccc(Cl)cc1Cl,-2,15,2,15,-3,778*,1
COC(=O)c1c(NC(=O)c2ccco2)sc(C(=O)N2CCCC2)c1C,0,-8,9,-7,-2,-12,.
COc1cccc(NC(=O)Cn2nnc(C(=O)NCCc3ccccc3)c2N)c1,-2,24,3,4,-3,-5,.
CCOc1ccc(N2C(=O)CN=C2Nc2ccccc2Cl)cc1,-1,-1,6,11,-4,-2,.
O=C(COC(=O)c1c(F)cccc1F)c1ccc[nH]1,-2,-2,10,7,-1,596*,0
CC1CCC(C(C)C)C(OC(=O)COC(=O)c2cccn2C)C1 (stereo unspecified),2,2,11,14,0,377*,0
COc1ccc(Cl)cc1NC(=O)CN(C)C(=O)Cc1n[nH]c(=O)c2ccccc12,.,-6,-4,.,.,-22,.

# Bioassay records: PubChem BioAssay, several laboratories
